Measured values reported in article PMC6688507 (Journal of medicinal chemistry, 2018).
“Also recorded” adds a separate entry of the source.

What was measured:
pancreatic cancer = settings: metastatic pancreatic cancer patients; cited from earlier work
MIA PaCa-2 cells = assay: MTT cytotoxicity assay, MIA PaCa-2; format: cell-based, human; settings: for effect of NAC on proliferation inhibitory effect: NAC 5 mM, MTT assay, 72 h; for IC50: Homo sapiens, MIA PaCa-2, 72 h, read-out: IC50 (μM) MIA PaCa-2, MTT assay, 72 h treatment, mean ± SD from three independent experiments
[1] = tested on: nascent RNA synthesis in MIA PaCa-2 cells; assay: Bru-seq analysis for nascent RNA synthesis; format: cell-based, human; settings: for apoptosis signaling by IPA analysis: 4 h, QD232 3 times IC50, QD325 5 times IC50; for nascent mitochondrial RNA synthesis: MIA PaCa-2, 4-hour treatment, QD232 at 6.9 μM, QD325 at 5.0 μM; for synthesis of NQO1 and HMOX1 RNAs / transcription of DDIT3 and HSPA5: MIA PaCa-2, 4 h; for synthesis of NQO1 and HMOX1 RNAs: QD232 at 1, 2 or 3 times IC50, QD325 at 1, 2 or 5 times IC50; for transcription of DDIT3 and HSPA5: dose-dependent
[2] = tested on: ROS accumulation in MIA PaCa-2 cells; assay: ROS detection assay; format: cell-based, human; settings: for ROS accumulation / ROS induction after NAC pretreatment: MIA PaCa-2; for ROS accumulation: compounds at 10, 3.3 or 1.1 μM; for ROS induction after NAC pretreatment: NAC 5 mM for 30 min; for ROS induction and cytotoxicity compared with QD325: triphenylphosphonium derivatives
In short: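 MIA PaCa-2 cells were trypsinised (0.05% trypsin-EDTA), loaded with 20 μM H2DCFDA for 30 min at 37 °C, washed, then seeded at 20,000 cells/well. After 30 min they were given test compound, with DMSO for basal signal and unstained cells plus 10 μM compound for autofluorescence. For NAC runs, cells were pretreated with 5 mM NAC for 30 min, with H2O2 as a control. Fluorescence was read at 493/523 nm over time, in duplicates; three independent experiments.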

MIA PaCa-2 xenograft [3] = settings: 20 mg/kg, 31-day study, similar MIA PaCa-2 xenograft model; cited from earlier work
MIA PaCa-2 xenograft [4] = assay: MIA PaCa-2 xenograft tumor growth in NOD/SCID mice; format: in vivo
[5] = tolerability in MIA PaCa-2 engrafted NOD/SCID mice; format: in vivo
BxPC-3 cells = assay: MTT cytotoxicity assay, BxPC-3; format: cell-based; settings: Homo sapiens, BXPC-3, 72 h, read-out: IC50 (μM) BxPC-3, MTT assay, 72 h treatment; mean ± SD from three independent experiments

For `Nc1ccn([C@@H]2O[C@H](CO)[C@@H](O)C2(F)F)c(=O)n1` [Gemcitabine], the median overall survival (pancreatic cancer) is given as 6.8 months.
With `CC(=O)c1cccc(NC2=CC(=O)c3ncncc3C2=O)c1` [QD232, reference compound] the “effect of NAC on proliferation inhibitory effect” value (MIA PaCa-2 cells) was “attenuated”, the “apoptosis signaling by IPA analysis” value [1] was “significant activation of apoptosis signaling” and the “nascent mitochondrial RNA synthesis” value [1] was “inhibited”. The “synthesis of NQO1 and HMOX1 RNAs” value [1] was “upregulated in a dose-dependent manner”, the “transcription of DDIT3 and HSPA5” value [1] was “significantly increased” and the ROS accumulation [2] was “time-and dose-dependent accumulation of ROS”. The “ROS induction after NAC pretreatment” value [2] was “inhibited” and the “suppression of tumor growth” value (MIA PaCa-2 xenograft [3]) was 65%.
With `O=C1C(Nc2ccc(-c3ccccc3)cc2)=CC(=O)c2ncncc21` [QD325, 6-([1,1’-Biphenyl]-4-ylamino)quinazoline-5,8-dione] the “effect of NAC on proliferation inhibitory effect” value (MIA PaCa-2 cells) was “attenuated”, the “apoptosis signaling by IPA analysis” value [1] was “significant activation of apoptosis signaling” and the “nascent mitochondrial RNA synthesis” value [1] was “inhibited”. For the same compound, the “synthesis of NQO1 and HMOX1 RNAs” value [1] was “upregulated in a dose-dependent manner”, the “transcription of DDIT3 and HSPA5” value [1] was “significantly increased” and the ROS accumulation [2] was “time-and dose-dependent accumulation of ROS; also recorded: stronger and more rapid ROS accumulation”. For the same compound, the “ROS induction after NAC pretreatment” value [2] was “inhibited”, the “Ki67 staining (proliferation marker) in tumor tissues” value (MIA PaCa-2 xenograft [4]; QD325 5 mg/kg five times a week until day 44, immunohistochemistry) was “decreased” and the “inhibition of tumor growth, experiment of Figure 6E” value (MIA PaCa-2 xenograft [4]; QD325 5 mg/kg five times a week, 48 days) was 83%. For the same compound, the “inhibition of tumor growth, experiment of Figure 5A” value (MIA PaCa-2 xenograft [4]; QD325 5 mg/kg five times a week, day 44) was 76%, the “NQO1, HO-1, CHOP and GRP78 protein levels in tumor lysates” value (MIA PaCa-2 xenograft [4]; QD325-treated vs vehicle-treated tumors) was “significantly upregulated” and the “histopathology of H&E stained organ sections” value ([5]; 5 mg/kg five times a week until day 44) was “did not reveal any major histopathological changes”. The “systemic toxicity at higher doses” value ([5]; dose increased from 5 to 20 mg/kg, day 44 to day 67, two mice per group) was “without any overt systemic toxicity” and the “symptoms of gross toxicity (weakness, weight loss, lethargy)” value ([5]; study 1, 5 mg/kg five times a week until day 44) was “No symptoms of gross toxicity”.
For `COc1cc(NC2=CC(=O)c3ncncc3C2=O)cc(OC)c1OC` [QD326, 6-((3,4,5-Trimethoxyphenyl)amino)quinazoline-5,8-dione], the “effect of NAC on proliferation inhibitory effect” value (MIA PaCa-2 cells) was “attenuated”, the ROS accumulation [2] was “time-and dose-dependent accumulation of ROS; also recorded: stronger and more rapid ROS accumulation” and the “ROS induction after NAC pretreatment” value [2] was “inhibited”.
For `Nc1ccc(C(=O)NCCC[P+](c2ccccc2)(c2ccccc2)c2ccccc2)cc1` [QD339, (3-(4-Aminobenzamido)propyl)triphenylphosphonium bromide], the IC50 (MIA PaCa-2 cells) was greater than 30 µM and the IC50 (BxPC-3 cells) was greater than 30 µM.
In the case of `O=C(NCCC[P+](c1ccccc1)(c1ccccc1)c1ccccc1)c1ccc(NC2=CC(=O)c3ncncc3C2=O)cc1.[Br-]` [QD340, (3-(4-((5,8-Dioxo-5,8-dihydroquinazolin-6-yl)amino)benzamido)propyl) triphenylphosphonium bromide], the “ROS induction and cytotoxicity compared with QD325” value [2] is reported as “did not show better ROS induction and cytotoxicity than QD325”.
`Nc1cccc(C(=O)NCCC[P+](c2ccccc2)(c2ccccc2)c2ccccc2)c1` [QD358, (3-(3-Aminobenzamido)propyl)triphenylphosphonium bromide] gave an IC50 (MIA PaCa-2 cells) greater than 30 µM and an IC50 (BxPC-3 cells) greater than 30 µM.
For `O=C(NCCC[P+](c1ccccc1)(c1ccccc1)c1ccccc1)c1cccc(NC2=CC(=O)c3ncncc3C2=O)c1.[Br-]` [QD359, (3-(3-((5,8-Dioxo-5,8-dihydroquinazolin-6-yl)amino)benzamido)propyl) triphenylphosphonium bromide], the “ROS induction and cytotoxicity compared with QD325” value [2] was “did not show better ROS induction and cytotoxicity than QD325”.
In the case of FOLFIRINOX, the median overall survival (pancreatic cancer) is given as 11.1 months.
